Measured values of several laboratories.
Each line is one published result; the experiments were not run side by side.
Target: Serine/threonine-protein kinase WNK1 (WNK1, Homo sapiens, UniProt Q9H4A3)

Compound	assay	setting	endpoint	value
CS(=O)(=O)Nc1cccc(-c2csc(NC(=O)CSc3nc4nccnc4c(=O)n3CCc3ccccc3)n2)c1	enzyme activity, inhibitor	10 µM	inhibition	-3%
Cn1cncc1C1=CN(c2ncnc3[nH]cnc23)CCS1	enzyme activity, inhibitor, radiometric	2 µM	inhibition	10.7%
CC(C)(O)[C@H]1CC[C@H](Nc2ccc3ncc(-c4cccc(C(F)(F)F)c4)n3n2)CC1	enzyme activity, inhibitor	1 µM	remaining activity	92.6%
Cc1sc(C(=O)NC2COC2)cc1-n1cc(NC(=O)Nc2c(F)cccc2Cl)cn1	enzyme activity, inhibitor	10 µM	remaining activity	88.9%
N#Cc1ccc(Nc2ccc3[nH]c(=O)[nH]c3c2)c(Cl)c1	cell-free assay, competition with immobilised ligand	1 µM	remaining binding	100%
CC(C)(C)c1nc(-c2cccc(NS(=O)(=O)c3c(F)cccc3F)c2F)c(-c2ccnc(N)n2)s1	enzyme activity, inhibitor, radiometric	1 µM	remaining activity	98%
Nc1ncnc2occ(-c3ccc(NC(=O)Nc4cc(C(F)(F)F)ccc4F)cc3)c12	cell-free assay, inhibitor	20 µM	remaining signal	87%
CN([C@@H]1CCc2c(CC(=O)O)c3cc(S(C)(=O)=O)ccc3n2C1)S(=O)(=O)c1ccc(F)cc1	cell-free assay, competition with immobilised ligand	1 µM	remaining binding	95%
C[C@@H]1CCN(c2nccc(-c3cnn4ncccc34)n2)C1	binding	1 µM	remaining binding	92%
C[C@@H]1CN(c2cc(-c3n[nH]c4ccc(OC5(C)CC5)cc34)ncn2)C[C@H](C)O1	cell-free assay, competition with immobilised ligand	0.1 µM	remaining binding	89%
O=C(Nc1cnn(-c2csc(C(=O)NC3COC3)c2)c1)Nc1ccccc1Cl	enzyme activity, inhibitor	5 µM	remaining activity	99.7%
N[C@@H]1CCN(c2nccc(-c3cnn4ncccc34)n2)C1	binding	1 µM	remaining binding	100%
C[C@@H]1CN(c2cc(-c3nn(C)c4ccc(OC5(C)CC5)cc34)ncn2)C[C@H](C)O1	cell-free assay, competition with immobilised ligand	1 µM	remaining binding	82%
COc1cc(Nc2cnc(C#N)c(O[C@H](C)CN(C)C)n2)ncc1-c1cnn(C)c1	enzyme activity, inhibitor, radiometric	10 µM	remaining activity	75%
CN(c1ccnc(CNc2nc(Nc3ccc4c(c3)CC(=O)N4)ncc2C(F)(F)F)n1)S(C)(=O)=O	cell-free assay, competition with immobilised ligand	1 µM	remaining binding	87%
FC(F)(F)Oc1cccc(-c2cnc3ccc(-c4ccncc4)nn23)c1	enzyme activity, inhibitor, radiometric	5 µM	activity vs control	99%
